One data set has as its system L-363. The experiment in a line: Antiproliferative activity against human L-363 cells assessed as reduction in cell viability after 72 hrs by CellTiter-Glo assay. The note with it: L-363, 72 h. Format: functional, cell-based. The method in brief: (§1)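 Cells seeded in 96-well plates, left overnight at 37°C, then exposed to a range of test concentrations for 72 h. Viability read by CellTiter-Glo luminescence; IC50 from four-parameter curve fit. Lines kept at 37°C, 5% CO2, in recommended growth medium.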
Background: In ATP-based viability assays light output follows the ATP content of the culture.

A further data set deals with EJM. The experiment in a line: Antiproliferative activity against human EJM cells assessed as reduction in cell viability after 72 hrs by CellTiter-Glo assay. The data set is classed as functional, cell-based. The method, boiled down: as §1
A further data set deals with KARPAS-299. The experiment in a line: Antiproliferative activity against human KARPAS-299 cells assessed as reduction in cell viability after 72 hrs by CellTiter-Glo assay. The note with it: KARPAS-299, 72 h. Format: functional, cell-based. The method, boiled down: as §1
Data set [1] can be described thus: Antiproliferative activity against IGF1-stimulated mouse NIH-3T3/LISN cells over expressing human IGF1R assessed as reduction in cell viability preincubated for 2 hr followed by IGF1R stimulation and measured after 72 hrs by CellTiter-Glo assay. The data set is classed as functional, cell-based. The method, boiled down:
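NIH-3T3 overexpressing human IGF-IR, kept in DMEM/10% FBS with 500 µg/mL G418. Seeded on collagen-coated 96-well plates and allowed to adhere 24 h. Switched to serum-free medium, compound or DMSO added for 2 h, then IGF-I 30 ng/mL. Incubated 72 h at 37°C. Read by CellTiter-Glo; IC50 by four-parameter fit.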

Data set [2] can be described thus: Cytotoxicity against HFF cells assessed as reduction in cell viability after 72 hrs by CellTiter-Glo assay. Format: toxicity, cell-based. The settings on record: human. The method, boiled down: as §1
Another data set deals with NCI-H929. As to the kind of experiment: Induction of cell cycle arrest in human NCI-H929 cells assessed as decrease in cells accumulation at S phase at 0.03 to 10 uM incubated for 24 to 48 hrs by propidium iodide staining based flow cytometric analysis. The data set is classed as functional. The note with it: dose 0.03-10 µM, time lower 24.0 hrs, time upper […]. The method in brief:
(§2)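 COLO 205, MCF-7 or NCI-H929 cells seeded in 96-well plates overnight at 37°C, then exposed to DMSO or increasing compound concentrations for 24 or 48 h. Fixed and stained with propidium iodide (Vindelov method), then analysed by flow cytometry for sub-G1, G1, S and G2-M fractions. Experiment repeated twice.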
A general note: A flow cytometer gives signals particle by particle.

The next data set has as its system COLO 205. As to the kind of experiment: Induction of cell cycle arrest in human COLO 205 cells assessed as cells accumulation at G1 phase at 1 umol/L incubated for 48 hrs by propidium iodide staining based flow cytometric analysis (reference value: 65%). The note with it: dose 1 µmol/L, at 1 µM. Format: functional. The method, boiled down:
as §2

Data set [3] in a line: In vivo inhibition of IGF1R in mouse NIH-3T3/LISN cells implanted in IGF1-stimulated nu/nu CD-1 mouse assessed as reduction in IGF1R phosphorylation at 30 mg/kg, po pretreated for 4 hrs followed by IGF1 stimulation and measured after 10 min by […] relative to control. The data set is classed as functional. The note with it: 4.167 h, time 250 min. The method in brief: (§3)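 Female nu/nu CD-1 mice, three per group, bearing ~500 mm3 tumors, given one oral dose of compound or vehicle. At 4 h, 10 µg hIGF-I i.v. via tail vein; saline controls. Tumor and blood taken 10 min later. Tumor lysates in RIPA captured on anti-IGF-IR plates and probed with europium anti-phosphotyrosine. Phospho/total IGF-IR expressed as % of ligand-stimulated control. Blood levels by LC-MS/MS.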

Data set [4] in a line: In vivo inhibition of IGF1R in mouse NIH-3T3/LISN cells xenografted in IGF1-stimulated nu/nu CD-1 mouse assessed as reduction in IGF1R phosphorylation at 3.5 umol/L blood compound concentration pretreated for 4 hrs followed by IGF1 stimulation and measured after 10 min by […] relative to control. The settings on record: dose 3.5 µmol/L; time 250 min; 4.167 h; at 3.5 µM. Format: functional. The method in brief: as §3

A further data set has as its target Aurora kinase A (Homo sapiens, UniProt O14965). As to the kind of experiment: Inhibition of Aurora A (unknown origin). The method in brief: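 In-house kinase panel assay with conditions developed and optimized for this kinase. Aurora A was assayed in the presence of its accessory protein TPX2. IC50 was determined.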
Data set [5] concerns the target 3-phosphoinositide-dependent protein kinase 1 (Homo sapiens, UniProt O15530). The experiment in a line: Inhibition of PDK1 (unknown origin).
The target in data set [6] is Phosphatidylinositol 4,5-bisphosphate 3-kinase catalytic subunit beta isoform (Homo sapiens, UniProt P42338). The experiment in a line: Inhibition of PI3Kbeta (unknown origin).
The target of data set [7] is NUAK family SNF1-like kinase 1 (Homo sapiens) (UniProt O60285). The experiment in a line: Inhibition of N-terminal 6His-tagged recombinant human ARK5 (2 to end residues) expressed in baculovirus infected Sf21 cells at 0.3 uM by filter binding assay relative to control. The method, boiled down: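 KinaseProfiler panel of 233 kinases: radiometric filter-binding activity assays with compound at 0.3 or 3 µmol/L. Read-out is percent inhibition.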

The target in data set [8] is Protein-tyrosine kinase 6 (Homo sapiens) (UniProt Q13882). The experiment in a line: Inhibition of N-terminal His6-tagged recombinant full-length human BRK expressed in baculovirus infected Sf21 cells at 0.3 uM by filter binding assay relative to control. The method in brief: (§4)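 Outsourced single-concentration screen in a commercial panel of 233 protein kinases, run as radiometric filter-binding activity assays. Test agent was tested at 0.3 or 3 µmol/L, as given in each line, from a 10 mmol/L DMSO stock. Activity is expressed as percent inhibition relative to control.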

For data set [9], the target named is Tyrosine-protein kinase BTK (Homo sapiens, UniProt Q06187). As to the kind of experiment: Inhibition of N-terminal His6-tagged recombinant full-length human BTK expressed in baculovirus infected Sf21 cells at 0.3 uM by filter binding assay relative to control. The method in brief: as §4
The target in data set [10] is Ephrin type-A receptor 5 (Homo sapiens) (UniProt P54756). The experiment in a line: Inhibition of N-terminal His6-tagged human EphA5 expressed in baculovirus infected Sf21 cells at 0.3 uM by filter binding assay relative to control. The method in brief: as §4
Data set [11] is described as follows: Inhibition of […] N-terminal 6His-tagged full length human P110delta/full length human p85beta expressed in baculovirus infected Sf21 cells at 0.3 uM by filter binding assay relative to control. The settings on record: condition cancer.
Data set [12] concerns the target Serine/threonine-protein kinase tousled-like 2 (Homo sapiens) (UniProt Q86UE8). As to the kind of experiment: Inhibition of N-terminal 6His-tagged recombinant human TLK2 (388 to end residues) expressed in baculovirus infected Sf21 cells at 0.3 uM by filter binding assay relative to control. The method, boiled down: as §4
In data set [13] the target is Tyrosine-protein kinase Blk (Mus musculus) (UniProt P16277). As to the kind of experiment: Inhibition of N-terminal His6-tagged recombinant full-length mouse Blk expressed in baculovirus infected Sf21 cells at 3 uM by filter binding assay relative to control. The method, boiled down:
as §4

The target of data set [14] is Serine/threonine-protein kinase D1 (Homo sapiens) (UniProt Q15139). The experiment in a line: Inhibition of N-terminal His6-tagged recombinant full-length human PKCmu expressed in Sf21 cells at 3 uM by filter binding assay relative to control. The method in brief: as §4
The target in data set [15] is Ribosomal protein S6 kinase alpha-4 (Homo sapiens, UniProt O75676). The experiment in a line: Inhibition of N-terminal His6-tagged recombinant human MSK2 (2 to end residues) expressed in baculovirus infected Sf21 cells by filter binding assay.
Data set [16] concerns the target Insulin receptor (Mus musculus) (UniProt P15208). The note with it: CD-1, dose 10-60 mg/kg, route po, time 242.0 min.

The values that follow come from ChEMBL document CHEMBL5678798 (Clin Cancer Res, 2009).

Calls of active or inactive are those of the source. No cut-off for these calls is given here. Bounds are passed on as bounds.

Sequence of Phosphatidylinositol 4,5-bisphosphate 3-kinase catalytic subunit beta isoform (P42338 whole entry, canonical isoform): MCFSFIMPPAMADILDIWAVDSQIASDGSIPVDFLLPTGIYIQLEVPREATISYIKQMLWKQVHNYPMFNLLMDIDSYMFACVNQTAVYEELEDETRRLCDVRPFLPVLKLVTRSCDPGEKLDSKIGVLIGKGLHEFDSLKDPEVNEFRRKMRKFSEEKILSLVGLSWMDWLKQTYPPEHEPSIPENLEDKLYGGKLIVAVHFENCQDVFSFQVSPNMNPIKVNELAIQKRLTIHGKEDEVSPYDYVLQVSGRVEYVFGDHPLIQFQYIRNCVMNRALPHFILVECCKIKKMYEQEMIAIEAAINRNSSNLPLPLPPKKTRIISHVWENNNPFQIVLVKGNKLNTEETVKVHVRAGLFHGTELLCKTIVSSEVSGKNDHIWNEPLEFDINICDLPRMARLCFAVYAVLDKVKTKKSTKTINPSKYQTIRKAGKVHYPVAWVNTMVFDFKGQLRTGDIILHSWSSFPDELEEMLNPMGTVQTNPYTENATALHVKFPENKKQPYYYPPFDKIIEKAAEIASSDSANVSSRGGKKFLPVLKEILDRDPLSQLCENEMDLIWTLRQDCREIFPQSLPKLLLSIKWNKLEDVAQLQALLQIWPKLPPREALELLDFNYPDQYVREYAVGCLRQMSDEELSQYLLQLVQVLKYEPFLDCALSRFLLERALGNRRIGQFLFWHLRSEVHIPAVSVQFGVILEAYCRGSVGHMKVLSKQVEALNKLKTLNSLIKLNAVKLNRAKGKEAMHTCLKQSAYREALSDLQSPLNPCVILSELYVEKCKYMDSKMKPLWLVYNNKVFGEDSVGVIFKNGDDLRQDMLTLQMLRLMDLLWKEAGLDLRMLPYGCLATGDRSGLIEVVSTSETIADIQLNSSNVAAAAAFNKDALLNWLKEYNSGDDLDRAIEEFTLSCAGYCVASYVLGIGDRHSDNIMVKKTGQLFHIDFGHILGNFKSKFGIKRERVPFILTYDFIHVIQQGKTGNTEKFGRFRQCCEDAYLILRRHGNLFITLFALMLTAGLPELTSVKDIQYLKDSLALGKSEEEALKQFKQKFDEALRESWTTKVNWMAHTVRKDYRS
Sequence of Aurora kinase A (O14965 whole entry): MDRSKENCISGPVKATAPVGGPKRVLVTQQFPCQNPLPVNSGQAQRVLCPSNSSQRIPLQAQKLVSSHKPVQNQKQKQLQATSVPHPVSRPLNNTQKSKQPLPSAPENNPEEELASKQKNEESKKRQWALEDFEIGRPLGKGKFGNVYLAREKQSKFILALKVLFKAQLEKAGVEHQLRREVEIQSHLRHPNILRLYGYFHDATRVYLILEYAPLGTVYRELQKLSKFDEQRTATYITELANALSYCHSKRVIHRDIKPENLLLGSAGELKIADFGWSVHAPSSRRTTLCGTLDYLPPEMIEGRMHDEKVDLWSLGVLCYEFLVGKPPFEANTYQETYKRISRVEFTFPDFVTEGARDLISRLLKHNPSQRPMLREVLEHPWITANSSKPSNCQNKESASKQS
Sequence of Tyrosine-protein kinase Blk (Mus musculus) (P16277 whole entry): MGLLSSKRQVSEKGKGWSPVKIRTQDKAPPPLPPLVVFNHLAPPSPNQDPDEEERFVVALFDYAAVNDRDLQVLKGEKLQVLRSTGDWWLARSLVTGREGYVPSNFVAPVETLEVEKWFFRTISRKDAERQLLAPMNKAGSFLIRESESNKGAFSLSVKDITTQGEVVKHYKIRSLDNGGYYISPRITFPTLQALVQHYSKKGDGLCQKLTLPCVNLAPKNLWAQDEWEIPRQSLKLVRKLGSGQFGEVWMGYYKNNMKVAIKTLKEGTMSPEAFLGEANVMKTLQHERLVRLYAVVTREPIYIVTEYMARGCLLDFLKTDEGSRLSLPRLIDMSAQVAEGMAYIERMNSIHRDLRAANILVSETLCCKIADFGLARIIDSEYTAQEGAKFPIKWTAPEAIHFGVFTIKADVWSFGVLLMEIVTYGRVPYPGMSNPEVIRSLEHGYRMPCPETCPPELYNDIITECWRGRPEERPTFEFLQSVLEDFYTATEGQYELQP
Sequence of Insulin receptor (Mus musculus) (P15208 28-748 limits assumed): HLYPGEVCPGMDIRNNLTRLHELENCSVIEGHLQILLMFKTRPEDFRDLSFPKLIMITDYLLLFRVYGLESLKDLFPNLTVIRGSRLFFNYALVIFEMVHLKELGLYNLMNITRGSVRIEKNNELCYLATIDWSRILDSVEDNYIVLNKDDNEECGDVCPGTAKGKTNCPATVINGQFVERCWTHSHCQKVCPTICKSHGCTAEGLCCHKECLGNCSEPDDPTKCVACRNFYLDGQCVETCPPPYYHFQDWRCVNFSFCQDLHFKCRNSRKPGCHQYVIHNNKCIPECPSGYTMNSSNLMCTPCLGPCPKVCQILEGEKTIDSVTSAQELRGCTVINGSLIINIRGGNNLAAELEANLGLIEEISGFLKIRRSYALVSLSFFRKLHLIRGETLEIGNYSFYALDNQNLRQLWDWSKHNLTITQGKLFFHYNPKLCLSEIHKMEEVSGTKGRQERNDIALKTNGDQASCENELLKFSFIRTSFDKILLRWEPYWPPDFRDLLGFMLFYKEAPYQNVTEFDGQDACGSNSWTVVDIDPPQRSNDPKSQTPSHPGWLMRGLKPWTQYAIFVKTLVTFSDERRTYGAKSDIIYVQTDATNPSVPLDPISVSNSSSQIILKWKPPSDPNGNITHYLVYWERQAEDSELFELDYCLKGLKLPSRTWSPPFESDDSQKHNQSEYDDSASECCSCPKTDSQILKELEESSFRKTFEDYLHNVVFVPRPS
Sequence of Insulin receptor (Mus musculus) (P15208 753-1372 limits assumed): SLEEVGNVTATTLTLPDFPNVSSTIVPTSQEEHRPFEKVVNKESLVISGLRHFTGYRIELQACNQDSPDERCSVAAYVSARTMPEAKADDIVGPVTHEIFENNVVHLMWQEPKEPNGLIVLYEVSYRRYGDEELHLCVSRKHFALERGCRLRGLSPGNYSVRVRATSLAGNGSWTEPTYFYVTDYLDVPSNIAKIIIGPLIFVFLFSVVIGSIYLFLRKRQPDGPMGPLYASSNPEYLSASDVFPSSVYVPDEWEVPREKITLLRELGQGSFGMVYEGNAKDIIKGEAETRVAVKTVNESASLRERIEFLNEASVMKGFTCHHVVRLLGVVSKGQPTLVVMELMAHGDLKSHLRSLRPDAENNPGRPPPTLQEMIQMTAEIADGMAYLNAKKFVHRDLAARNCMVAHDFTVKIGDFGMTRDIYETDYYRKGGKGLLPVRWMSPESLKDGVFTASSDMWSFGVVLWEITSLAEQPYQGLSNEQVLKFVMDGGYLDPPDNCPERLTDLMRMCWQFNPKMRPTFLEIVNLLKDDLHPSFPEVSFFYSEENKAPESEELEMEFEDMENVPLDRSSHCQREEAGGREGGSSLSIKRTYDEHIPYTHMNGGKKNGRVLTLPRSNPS
Sequence of Ribosomal protein S6 kinase alpha-4 (O75676 whole entry): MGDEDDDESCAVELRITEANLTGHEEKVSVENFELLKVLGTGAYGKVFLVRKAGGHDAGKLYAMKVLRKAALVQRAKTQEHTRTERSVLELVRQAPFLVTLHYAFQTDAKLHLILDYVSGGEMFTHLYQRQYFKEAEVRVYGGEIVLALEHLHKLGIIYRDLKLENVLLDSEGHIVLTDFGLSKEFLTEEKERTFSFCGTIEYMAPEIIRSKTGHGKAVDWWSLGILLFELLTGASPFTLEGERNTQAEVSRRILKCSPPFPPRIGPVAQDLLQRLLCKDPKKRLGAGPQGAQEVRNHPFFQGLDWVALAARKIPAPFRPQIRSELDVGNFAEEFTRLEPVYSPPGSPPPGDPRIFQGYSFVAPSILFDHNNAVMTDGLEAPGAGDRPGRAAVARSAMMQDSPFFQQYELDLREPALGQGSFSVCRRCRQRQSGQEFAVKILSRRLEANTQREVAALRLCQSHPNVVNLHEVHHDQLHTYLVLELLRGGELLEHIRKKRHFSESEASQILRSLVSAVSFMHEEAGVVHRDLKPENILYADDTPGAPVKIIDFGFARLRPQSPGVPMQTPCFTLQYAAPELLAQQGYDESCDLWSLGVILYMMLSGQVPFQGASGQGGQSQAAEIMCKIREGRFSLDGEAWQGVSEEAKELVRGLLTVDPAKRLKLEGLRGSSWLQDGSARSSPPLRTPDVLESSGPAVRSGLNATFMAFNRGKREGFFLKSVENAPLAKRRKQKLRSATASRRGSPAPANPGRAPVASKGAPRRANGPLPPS
Sequence of Protein-tyrosine kinase 6 (Homo sapiens) (Q13882 whole entry, looked up): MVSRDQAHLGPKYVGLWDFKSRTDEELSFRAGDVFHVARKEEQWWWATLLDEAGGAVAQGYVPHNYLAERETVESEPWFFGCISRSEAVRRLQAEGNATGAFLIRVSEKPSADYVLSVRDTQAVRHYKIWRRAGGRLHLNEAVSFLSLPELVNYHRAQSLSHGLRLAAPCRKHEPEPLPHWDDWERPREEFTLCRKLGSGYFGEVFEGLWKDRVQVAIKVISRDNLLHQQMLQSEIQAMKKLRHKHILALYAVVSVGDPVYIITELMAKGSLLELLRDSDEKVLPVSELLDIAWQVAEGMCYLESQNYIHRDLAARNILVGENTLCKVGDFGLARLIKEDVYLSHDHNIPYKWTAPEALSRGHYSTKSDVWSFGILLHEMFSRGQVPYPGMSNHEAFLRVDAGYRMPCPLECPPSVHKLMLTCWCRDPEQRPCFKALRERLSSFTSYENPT

Usually IC50 stands for the concentration at which inhibition is half-maximal. Broadly, the inhibition in vivo is the share of the control response that was lost under treatment. As a reminder, the inhibition is the share of the control response that was lost under treatment. Turning to `CCc1cc(Nc2nccc(-c3c(-c4ccc(OC)c(C(=O)Nc5c(F)cccc5F)c4)nc4ccccn34)n2)c(OC)cc1N1CCC(N2CCN(S(C)(=O)=O)CC2)CC1`, the IC50 in the data set with L-363 was 0.165 µM; with EJM it was above 30 µM; in the data set on KARPAS-299, above 30 µM; in data set [1] it was 0.06 µM; against Aurora kinase A it was above 8 µM; in data set [5], above 10 µM. The IC50 was above 10 µM in data set [6] and 3.64 µM in data set [15]. In addition, the IC50 at 72 h in [2] was above 20 µM. Further, the outcome in the data set with NCI-H929 was Active. Further, the Activity in the data set on COLO 205 turned out to be 78%. Besides, the inhibition in vivo at 30 mg/kg in data set [3] was 99%. For the same molecule, in data set [4], the “inhibition (INH)” value is 100%. Further, the inhibition came to 4% in data set [7]; 25% in data set [8]; 11% in data set [9]; 11% in data set [10]; 0% in [12]; 22% in data set [13]. The inhibition in [14] was found to be 1%. The inhibition at 0.3 µM in data set [11] came out at 1%. Moreover, the inhibition result in [16] is “inactive”.
